From ChEMBL document CHEMBL1134768, “Identification of a putative binding site for [2',5'-bis-O-(tert-butyldimethylsilyl)-beta-D-ribofuranosyl]-3'-spiro-5''-(4''-amino-1'',2''-oxathiole-2'',2''-dioxide)thymine (TSAO) derivatives at the p51-p66 interface of HIV-1 reverse transcriptase” (J Med Chem, 2001)

Key:
CCRF-CEM [1] = experiment: Inhibitory activity against HIV-2 in CEM cell culture.; format: functional, cell-based; conditions: Homo sapiens
MT4 [2] = experiment: Inhibitory activity against HIV-2 in MT-4 cell culture.; format: functional, cell-based; conditions: Homo sapiens
CCRF-CEM [3] = experiment: Inhibitory activity against HIV-1 in CEM cell culture.; format: functional, cell-based; conditions: Homo sapiens
Summary of the method: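 CEM cells at about 200000-300000 cells/mL infected with HIV-1 (IIIB), then added to serial dilutions of compound. After 4 days at 37 °C, syncytium formation was scored by microscopy.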

MT4 [4] = experiment: Inhibitory activity against HIV-1 in MT-4 cell culture.; format: functional, cell-based; conditions: Homo sapiens
Summary of the method: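 MT-4 cells at about 200000-300000 cells/mL infected with HIV-1 (IIIB) and incubated with serial compound dilutions for 5 days at 37 °C. Viable cells were counted by trypan blue exclusion.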

[5] = target: Human immunodeficiency virus type 1 reverse transcriptase (Human immunodeficiency virus 1, UniProt Q72547); experiment: Inhibitory activity against wild-type HIV-1 reverse transcriptase
[6] = target: Human immunodeficiency virus type 1 reverse transcriptase (Human immunodeficiency virus 1, UniProt Q72547, R172A); experiment: Inhibitory activity against R172A mutant reverse transcriptase
[7] = target: Human immunodeficiency virus type 1 reverse transcriptase (Human immunodeficiency virus 1, UniProt Q72547, E138K); experiment: Inhibitory activity against E138K mutant reverse transcriptase

Row | EC50 (CCRF-CEM [1]) [nM] | EC50 (CCRF-CEM [3]) [nM] | Compound | EC50 (MT4 [2]) [nM] | EC50 (MT4 [4]) [nM] | IC50 [5] [nM] | IC50 [6] [nM] | IC50 [7] [nM]
1 | > 10000 | 120 | CC1=CNC(=O)N([C@@H]2O[C@H](CO[Si](C)(C)C(C)(C)C)[C@@]3(OS(=O)(=O)C=C3N)[C@H]2O[Si](C)(C)C(C)(C)C)C1 | > 10000 | 230 |  |  | 
2 | > 2000 | 170 | Cc1cn([C@@H]2O[C@H](CO[Si](C)(C)C(C)(C)C)[C@@]3(OS(=O)(=O)C=C3N)[C@H]2O[Si](C)(C)C(C)(C)C)c(=O)[nH]c1=S | > 10000 | 170 |  |  | 
3 | > 2000 | 10 | Cc1cn([C@@H]2O[C@H](CO[Si](C)(C)C(C)(C)C)[C@@]3(OS(=O)(=O)C=C3N)[C@H]2O[Si](C)(C)C(C)(C)C)c(=O)n(CCCO)c1=O | > 2000 | 30 |  |  | 
4 |  |  | CC(C)=CCOc1cc(NC(=S)c2ccoc2C)ccc1Cl [UC 781] |  |  | 23.8 | 20.8 | 226
5 | > 2000 | 100 | CC1=CN([C@@H]2O[C@H](CO[Si](C)(C)C(C)(C)C)[C@@]3(OS(=O)(=O)C=C3N)[C@H]2O[Si](C)(C)C(C)(C)C)C(=O)NC1 | > 10000 | 200 |  |  | 

Row | Compound | EC50 (CCRF-CEM [1]) [nM] | EC50 (CCRF-CEM [3]) [nM] | EC50 (MT4 [2]) [nM] | EC50 (MT4 [4]) [nM] | IC50 [5] [nM] | IC50 [6] [nM] | IC50 [7] [nM]
6 | Cc1cn([C@@H]2O[C@H](CO[Si](C)(C)C(C)(C)C)C3(OS(=O)(=O)C=C3N)[C@H]2O[Si](C)(C)C(C)(C)C)c(=O)[nH]c1=O (stereo partly drawn) | > 20000 |  | > 20000 |  | 6100 | 627 | > 848000
7 | Cc1cn([C@@H]2O[C@H](CO[Si](C)(C)C(C)(C)C)[C@@]3(OS(=O)(=O)C=C3N)[C@H]2O[Si](C)(C)C(C)(C)C)c(=O)n(C)c1=O | > 200000 | 60 | > 200000 | 50 |  |  | 
